Data taken from ChEMBL document CHEMBL1134439, “Radioiodinated styrylbenzenes and thioflavins as probes for amyloid aggregates” (J Med Chem, 2001).

Tests used:
Mus musculus [1] = test: Biodistribution was measured in mice heart 60 minutes after intravenous injection of [125I]-labeled styrylbenzene.; format: ADME, organism-based; conditions: in vivo, 1 h
Summary of the method: (§1)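 ICR mice (2-3 months old, 20-30 g) under ether anesthesia received 5-10 µCi ¹²⁵I tracer in 0.15 mL saline by tail-vein injection. Animals were killed by cardiac excision at set times post-injection. Organs were removed, weighed and γ-counted. Values are % dose per organ against diluted injectate aliquots, taking blood and muscle as 7% and 40% of body weight. Mean of 3-4 mice ± SD.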

Mus musculus [2] = test: Biodistribution was measured in mice skin 24 hours after intravenous injection of [125I]-labeled styrylbenzene.; format: ADME, organism-based, Zone of skin; conditions: in vivo; summary of the method: as §1
Mus musculus [3] = test: Biodistribution was measured in mice kidney 24 hours after intravenous injection of [125I]-labeled styrylbenzene.; format: ADME, organism-based; conditions: in vivo; summary of the method: as §1
Mus musculus [4] = test: Biodistribution was measured in mice lung 24 hours after intravenous injection of [125I]-labeled styrylbenzene.; format: ADME, organism-based; conditions: in vivo, in the assay text read “thioflavin” for “styrylbenzene”; summary of the method: as §1
Mus musculus [5] = test: Biodistribution was measured in mice lung 2 minutes after intravenous injection of [125I]-labeled styrylbenzene.; format: ADME, organism-based; conditions: in vivo; summary of the method: as §1
Mus musculus [6] = test: Biodistribution was measured in mice brain 2 minutes after intravenous injection of [125I]-labeled styrylbenzene; format: ADME, organism-based; conditions: in vivo, in the assay text read “thioflavin” for “styrylbenzene”; summary of the method: as §1
Mus musculus [7] = test: Biodistribution was measured in mice blood 60 minutes after intravenous injection of [125I]-labeled styrylbenzene.; format: ADME, organism-based; conditions: in vivo, 1 h; summary of the method: as §1
Mus musculus [8] = test: Biodistribution was measured in mice kidney 30 minutes after intravenous injection of [125I]-labeled styrylbenzene.; format: ADME, organism-based; conditions: in vivo, 0.5 h; summary of the method: as §1
Mus musculus [9] = test: Biodistribution was measured in mice blood 2 minutes after intravenous injection of [125I]-labeled styrylbenzene.; format: ADME, organism-based; conditions: in vivo; summary of the method: as §1
Mus musculus [10] = test: Biodistribution was measured in mice heart 30 minutes after intravenous injection of [125I]-labeled styrylbenzene.; format: ADME, organism-based; conditions: in vivo, 0.5 h; summary of the method: as §1
Mus musculus [11] = test: Biodistribution was measured in mice spleen 24 hours after intravenous injection of [125I]-labeled styrylbenzene.; format: ADME, organism-based; conditions: in vivo
Mus musculus [12] = test: Biodistribution was measured in mice skin 60 minutes after intravenous injection of [125I]-labeled styrylbenzene.; format: ADME, organism-based, Zone of skin; conditions: in vivo, 1 h; summary of the method: as §1
Mus musculus [13] = test: Biodistribution was measured in mice spleen 6 hours after intravenous injection of [125I]-labeled thioflavin.; conditions: in vivo
Mus musculus [14] = test: Biodistribution was measured in mice spleen 2 minutes after intravenous injection of [125I]-labeled styrylbenzene.; format: ADME, organism-based; conditions: in vivo; summary of the method: as §1
Mus musculus [15] = test: Biodistribution was measured in mice brain 24 hours after intravenous injection of [125I]-labeled styrylbenzene; format: ADME, organism-based; conditions: in vivo, in the assay text read “thioflavin” for “styrylbenzene”; summary of the method: as §1
Mus musculus [16] = test: Biodistribution was measured in mice blood 6 hours after intravenous injection of [125I]-labeled styrylbenzene.; format: ADME, organism-based; conditions: in vivo; summary of the method: as §1
Mus musculus [17] = test: Biodistribution was measured in mice muscle 6 hours after intravenous injection of [125I]-labeled styrylbenzene.; format: ADME, organism-based, Muscle tissue; conditions: in vivo; summary of the method: as §1
Mus musculus [18] = test: Biodistribution was measured in mice lung 60 minutes after intravenous injection of [125I]-labeled styrylbenzene.; format: ADME, organism-based; conditions: in vivo, 1 h; summary of the method: as §1
Mus musculus [19] = test: Biodistribution was measured in mice liver 30 minutes after intravenous injection of [125I]-labeled styrylbenzene.; format: ADME, organism-based; conditions: in vivo, 0.5 h; summary of the method: as §1
Mus musculus [20] = test: Biodistribution was measured in mice muscle 24 hours after intravenous injection of [125I]-labeled styrylbenzene.; format: ADME, organism-based, Muscle tissue; conditions: in vivo; summary of the method: as §1
Mus musculus [21] = test: Biodistribution was measured in mice muscle 30 minutes after intravenous injection of [125I]-labeled styrylbenzene.; format: ADME, organism-based, Muscle tissue; conditions: in vivo, 0.5 h; summary of the method: as §1
Mus musculus [22] = test: Biodistribution was measured in mice heart 2 minutes after intravenous injection of [125I]-labeled styrylbenzene.; format: ADME, organism-based; conditions: in vivo; summary of the method: as §1
Mus musculus [23] = test: Biodistribution was measured in mice kidney 60 minutes after intravenous injection of [125I]-labeled styrylbenzene.; format: ADME, organism-based; conditions: in vivo, 1 h; summary of the method: as §1
Mus musculus [24] = test: Biodistribution was measured in mice skin 30 minutes after intravenous injection of [125I]-labeled styrylbenzene.; format: ADME, organism-based, Zone of skin; conditions: in vivo, 0.5 h; summary of the method: as §1
Mus musculus [25] = test: Biodistribution was measured in mice liver 24 hours after intravenous injection of [125I]-labeled styrylbenzene.; format: ADME, organism-based; conditions: in vivo; summary of the method: as §1
Mus musculus [26] = test: Biodistribution was measured in mice blood 24 hours after intravenous injection of [125I]-labeled styrylbenzene.; format: ADME, organism-based; conditions: in vivo; summary of the method: as §1
Mus musculus [27] = test: Biodistribution was measured in mice brain 60 minutes after intravenous injection of [125I]-labeled styrylbenzene; format: ADME, organism-based; conditions: in vivo, 1 h; summary of the method: as §1
Mus musculus [28] = test: Biodistribution was measured in mice muscle 2 minutes after intravenous injection of [125I]-labeled styrylbenzene.; format: ADME, organism-based, Muscle tissue; conditions: in vivo, in the assay text read “thioflavin” for “styrylbenzene”; summary of the method: as §1
Mus musculus [29] = test: Biodistribution was measured in mice spleen 60 minutes after intravenous injection of [125I]-labeled styrylbenzene.; format: ADME, organism-based; conditions: in vivo, 1 h
Summary of the method: (§2)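 ICR mice (2-3 months old, 20-30 g) under ether anesthesia; 0.15 mL saline containing 5-10 µCi ¹²⁵I tracer injected into tail vein. Sacrifice by cardiac excision at set times; organs removed, weighed, γ-counted. Expressed as % dose per organ versus diluted aliquots of injectate. Mean of three or four mice ± SD.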

Mus musculus [30] = test: Biodistribution was measured in mice skin 2 minutes after intravenous injection of [125I]-labeled styrylbenzene.; format: ADME, organism-based, Zone of skin; conditions: in vivo; summary of the method: as §1
Mus musculus [31] = test: Biodistribution was measured in mice kidney 6 hours after intravenous injection of [125I]-labeled styrylbenzene.; format: ADME, organism-based; conditions: in vivo; summary of the method: as §1
Mus musculus [32] = test: Biodistribution was measured in mice kidney 2 minutes after intravenous injection of [125I]-labeled styrylbenzene.; format: ADME, organism-based; conditions: in vivo; summary of the method: as §1
Mus musculus [33] = test: Biodistribution was measured in mice blood 30 minutes after intravenous injection of [125I]-labeled styrylbenzene.; format: ADME, organism-based; conditions: in vivo, 0.5 h; summary of the method: as §1
Mus musculus [34] = test: Biodistribution was measured in mice muscle 60 minutes after intravenous injection of [125I]-labeled styrylbenzene.; format: ADME, organism-based, Muscle tissue; conditions: in vivo, 1 h; summary of the method: as §1
Mus musculus [35] = test: Biodistribution was measured in mice skin 6 hours after intravenous injection of [125I]-labeled styrylbenzene.; format: ADME, organism-based, Zone of skin; conditions: in vivo; summary of the method: as §1
Mus musculus [36] = test: Biodistribution was measured in mice lung 6 hours after intravenous injection of [125I]-labeled styrylbenzene.; format: ADME, organism-based; conditions: in vivo, in the assay text read “thioflavin” for “styrylbenzene”; summary of the method: as §1
Mus musculus [37] = test: Biodistribution was measured in mice liver 60 minutes after intravenous injection of [125I]-labeled styrylbenzene.; format: ADME, organism-based; conditions: in vivo, 1 h; summary of the method: as §1
Mus musculus [38] = test: Biodistribution was measured in mice liver 6 hours after intravenous injection of [125I]-labeled styrylbenzene.; format: ADME, organism-based; conditions: in vivo, in the assay text read “thioflavin” for “styrylbenzene”; summary of the method: as §1
Mus musculus [39] = test: Biodistribution was measured in mice heart 24 hours after intravenous injection of [125I]-labeled styrylbenzene.; format: ADME, organism-based; conditions: in vivo; summary of the method: as §1
[40] = target: Amyloid-beta precursor protein (Homo sapiens, UniProt P05067); test: Inhibition constant for aggregates of amyloid beta compared to [125I]IMSB
Amyloid-beta precursor protein, sequence (P05067 whole entry): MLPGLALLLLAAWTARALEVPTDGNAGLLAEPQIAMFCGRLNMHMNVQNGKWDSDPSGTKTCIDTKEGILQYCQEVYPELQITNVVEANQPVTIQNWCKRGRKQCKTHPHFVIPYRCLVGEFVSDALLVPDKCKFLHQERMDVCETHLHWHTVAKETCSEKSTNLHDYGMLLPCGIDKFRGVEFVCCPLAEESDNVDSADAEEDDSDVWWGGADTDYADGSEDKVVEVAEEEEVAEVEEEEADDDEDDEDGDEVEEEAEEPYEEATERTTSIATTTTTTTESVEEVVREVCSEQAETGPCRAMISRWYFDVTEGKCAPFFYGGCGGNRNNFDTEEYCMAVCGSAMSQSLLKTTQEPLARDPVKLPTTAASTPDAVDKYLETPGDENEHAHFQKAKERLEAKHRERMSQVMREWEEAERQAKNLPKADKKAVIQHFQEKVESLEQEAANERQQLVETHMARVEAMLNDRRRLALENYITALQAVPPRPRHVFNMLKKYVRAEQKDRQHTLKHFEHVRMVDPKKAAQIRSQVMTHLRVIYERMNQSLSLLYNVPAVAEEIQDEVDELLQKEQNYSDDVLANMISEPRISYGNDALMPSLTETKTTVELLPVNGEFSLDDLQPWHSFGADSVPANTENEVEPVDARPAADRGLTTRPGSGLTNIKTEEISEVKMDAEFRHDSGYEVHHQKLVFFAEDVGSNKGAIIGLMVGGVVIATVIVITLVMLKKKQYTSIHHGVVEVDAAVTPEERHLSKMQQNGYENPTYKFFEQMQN
Summary of the method: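 Aβ(1-40) or Aβ(1-42) aggregated at 0.5 or 0.25 mg/mL respectively in pH 7.4 buffer (10 mM sodium phosphate, 1 mM EDTA), 37 °C, 36-42 h with shaking. Competition against ¹²⁵I radioligand with fibrils 10-50 nM (final), 10% EtOH, 1 mL. Incubation 3 h room temperature. Bound ligand collected by GF/B filtration, γ-counted. Ki by nonlinear regression. Mean ± SEM, three experiments in duplicate.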

Mus musculus [41] = test: Biodistribution was measured in mice spleen 30 minutes after intravenous injection of [125I]-labeled styrylbenzene.; format: ADME, organism-based; conditions: in vivo, 0.5 h; summary of the method: as §2
Mus musculus [42] = test: Biodistribution was measured in mice liver 2 minutes after intravenous injection of [125I]-labeled styrylbenzene.; format: ADME, organism-based; conditions: in vivo; summary of the method: as §1
Mus musculus [43] = test: Biodistribution was measured in mice lung 30 minutes after intravenous injection of [125I]-labeled styrylbenzene.; format: ADME, organism-based; conditions: in vivo, 0.5 h; summary of the method: as §1
Mus musculus [44] = test: Biodistribution was measured in mice brain 6 hours after intravenous injection of [125I]-labeled styrylbenzene; format: ADME, organism-based; conditions: in vivo; summary of the method: as §1
Mus musculus [45] = test: Biodistribution was measured in mice brain 30 minutes after intravenous injection of [125I]-labeled styrylbenzene; format: ADME, organism-based; conditions: in vivo, 0.5 h; summary of the method: as §1
Mus musculus [46] = test: Biodistribution was measured in mice heart 6 hours after intravenous injection of [125I]-labeled styrylbenzene.; format: ADME, organism-based; conditions: in vivo; summary of the method: as §1

With `CN1CCN(c2ccc(-c3nc4ccc(I)cc4s3)cc2)CC1` the Dose/organ (Mus musculus [1]) was 0.66%, the Dose/organ (Mus musculus [2]) was 1.64% and the Dose/organ (Mus musculus [3]) was 1.15%. For the same compound, the Dose/organ (Mus musculus [4]) was 0.44%, the Dose/organ (Mus musculus [5]) was 12.8% and the Dose/organ (Mus musculus [6]) was 1.5%. For the same compound, the Dose/organ (Mus musculus [7]) was 4.16%, the Dose/organ (Mus musculus [8]) was 8.06% and the Dose/organ (Mus musculus [9]) was 8.02%. It also gave a Dose/organ (Mus musculus [10]) of 0.69%, a Dose/organ (Mus musculus [11]) of 0.08% and a Dose/organ (Mus musculus [12]) of 5.63%. It also gave a Dose/organ (Mus musculus [13]) of 0.22%, a Dose/organ (Mus musculus [14]) of 0.89% and a Dose/organ (Mus musculus [15]) of 0.91%. The Dose/organ (Mus musculus [16]) was 1.49%, the Dose/organ (Mus musculus [17]) was 6.65% and the Dose/organ (Mus musculus [18]) was 3.38%. The Dose/organ (Mus musculus [19]) was 21.22%, the Dose/organ (Mus musculus [20]) was 2.44% and the Dose/organ (Mus musculus [21]) was 18.82%. The Dose/organ (Mus musculus [22]) was 2.19%, the Dose/organ (Mus musculus [23]) was 7.99% and the Dose/organ (Mus musculus [24]) was 6.07%. The Dose/organ (Mus musculus [25]) was 3.05%, the Dose/organ (Mus musculus [26]) was 0.41% and the Dose/organ (Mus musculus [27]) was 1.89%. It also gave a Dose/organ (Mus musculus [28]) of 13.24%, a Dose/organ (Mus musculus [29]) of 0.6% and a Dose/organ (Mus musculus [30]) of 4.06%. For the same compound, the Dose/organ (Mus musculus [31]) was 3.62%, the Dose/organ (Mus musculus [32]) was 6.46% and the Dose/organ (Mus musculus [33]) was 5.15%. For the same compound, the Dose/organ (Mus musculus [34]) was 19.46%, the Dose/organ (Mus musculus [35]) was 3.17% and the Dose/organ (Mus musculus [36]) was 1.15%. For the same compound, the Dose/organ (Mus musculus [37]) was 17.2%, the Dose/organ (Mus musculus [38]) was 5.79% and the Dose/organ (Mus musculus [39]) was 0.08%. It also gave a Ki [40] of over 2000 nM, a Dose/organ (Mus musculus [41]) of 0.87% and a Dose/organ (Mus musculus [42]) of 28.84%. The Dose/organ (Mus musculus [43]) was 4.14%, the Dose/organ (Mus musculus [44]) was 1.08% and the Dose/organ (Mus musculus [45]) was 1.59%. For the same compound, the Dose/organ (Mus musculus [46]) was 0.22%.
